Source: PubChem (several laboratories)
A selection: hits, their analogues and other compounds. The true share with any hit is near 3%.
MEKK2 mut-MEK5 – MEK5 binding signal on mutant MEKK2 PB1, primary screen, biochemical, multiplex bead flow cytometry, Alexa488-MEK5; Alexa488-MEK5 binding to MEKK2 mutant; percent response, % at 10 µM; 0.35% of 290,000 active; in the data active = percent response above about 24%, passing the limit was not always enough
Apaf-1 inh – inhibitors of human Apaf-1 apoptosome, primary screen, biochemical, DEVD-Rh110 fluorescence, uHTS; reconstituted apoptosome caspase-3 activity; Apoptotic protease-activating factor 1 (Homo sapiens), O14727; 0.71% of 330,000 active; inhibition, % at 20 µM; active = inhibition of at least 40% at 20 µM;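 also: plate controls were DMSO wells for no effect and DEVD-CHO caspase inhibitor wells for full effect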
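Material: biochemical Apaf-1 apoptosome reconstitution. Medium: Hepes buffer, pH 7.5. Also added: cytochrome c activation, bis-DEVD rhodamine 110 substrate. Timing: 30 min compound preincubation, 50 min activation, room temperature. Measured by: rhodamine 110 fluorescence at Ex 480/Em 540 nm.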
MEKK2 WT-MEK5 – modulators of MEK5 binding to wildtype MEKK2, primary screen, biochemical, multiplex bead flow cytometry, Alexa488-MEK5 | Alexa488-MEK5 binding to MEKK2 WT; actives lie on both sides | 1.1% of 290,000 active | Mitogen-activated protein kinase kinase kinase 2 (Homo sapiens), Q9Y2U5 | AID 1531, 2009 | binding response (% of control), % at 10 µM; in the data active = binding response below about 67% or above about 130%
UBC13 polyUb – UBC13 polyubiquitin chain formation inhibitors, primary screen, biochemical, TR-FRET, uHTS | Ubiquitin-conjugating enzyme E2 N (Homo sapiens), P61088 | inhibition, % at 20 µM | 0.47% of 330,000 active | AID 485273, 2010; in the data active = inhibition above about 45%, passing the limit was not always enough
Target sequence (P61088 whole entry, looked up): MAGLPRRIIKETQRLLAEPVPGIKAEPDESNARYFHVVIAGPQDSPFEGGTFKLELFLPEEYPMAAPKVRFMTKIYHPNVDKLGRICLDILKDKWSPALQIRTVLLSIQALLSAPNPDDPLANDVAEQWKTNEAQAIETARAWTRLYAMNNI
UCH37 inh – inhibitors of human UCH37 deubiquitinase, primary screen, biochemical, Ub-AMC cleavage, fluorescence; Ubiquitin carboxyl-terminal hydrolase isozyme L5 (Homo sapiens), Q9Y5K5; purified proteasome/UCH37; inhibition, % (no concentration beside the values); 0.33% of 330,000 active;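 active = mean inhibition over replicate wells above about 20%, limit read from the data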;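 also: 0% = compound-free wells with enzyme and 100% = wells lacking proteasome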
Target sequence (Q9Y5K5 whole entry, looked up): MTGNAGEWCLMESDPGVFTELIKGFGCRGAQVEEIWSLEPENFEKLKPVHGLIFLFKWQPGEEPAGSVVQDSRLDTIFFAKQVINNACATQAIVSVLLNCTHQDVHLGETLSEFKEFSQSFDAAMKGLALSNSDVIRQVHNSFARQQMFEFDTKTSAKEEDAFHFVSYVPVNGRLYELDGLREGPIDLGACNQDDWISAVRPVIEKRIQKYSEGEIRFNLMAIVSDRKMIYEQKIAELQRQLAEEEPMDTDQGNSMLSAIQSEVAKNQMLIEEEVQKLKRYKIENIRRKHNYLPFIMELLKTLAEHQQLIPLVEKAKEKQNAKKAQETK
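Material: human UCH37 enzyme supplied as purified proteasome complex. Measure: % inhibition of Ub-AMC cleavage fluorescence. Medium: pH 7.4 Tris-HCl (50 mM) with ovalbumin, ATP-MgCl2, DTT. Times: 30 min preincubation with enzyme, 25 min cleavage at room temperature. Detection: AMC fluorescence intensity at 355/460 nm.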
MEKK3 PB1 HTS – modulators of MEKK3-MEK5 PB1 binding, primary screen, biochemical, wildtype MEKK3, multiplex bead flow cytometry, Alexa488-MEK5; Mitogen-activated protein kinase kinase kinase 3 (Homo sapiens), Q99759; bead-based flow cytometry, Alexa488-MEK5 binding to MEKK3; actives lie on both sides; 0 = blocked by unlabeled MEK5, 100 = vehicle; binding response (% of control), % at 10 µM; 1.4% of 290,000 active; AID 1529, 2009;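 active = binding response more than 3 SD above or below the average of its plate-row segment, actives on both sides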;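 also: Alexa488 bead fluorescence after subtracting the streptavidin-only scavenger bead signal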
MEKK2wt confirm – modulators of MEK5 binding to wildtype MEKK2, confirmation, biochemical, single concentration, multiplex bead flow cytometry | shares compounds with MEKK3 PB1 HTS | Alexa488-MEK5 binding to MEKK2 WT; actives lie on both sides | binding response (% of control), % at 10 µM | 2.4% of 5,900 active; in the data active = binding response below about 16% or above about 210%; inactive = in between
MEKK2mut-MEK5 – mutant MEKK2 PB1-MEK5 binding signal retest – biochemical, single concentration, multiplex bead flow cytometry, confirmation | shares compounds with MEKK3 PB1 HTS | Alexa488-MEK5 binding to MEKK2 mutant | percent response, % at 10 µM | 2% of 5,900 active; in the data active = percent response mostly above about 71%, no sharp cut-off; inactive = mostly below about 38%;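 also: higher means compound restores mutant binding toward wildtype level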
MEKK3-MEK5 inh – MEKK3 wild-type PB1 binding to MEK5, inhibitors, confirmation, biochemical, bead multiplex flow cytometry, single concentration, wildtype; shares compounds with MEKK3 PB1 HTS; 1.8% of 5,900 active; Alexa488-MEK5 binding to MEKK3; active compounds read low; binding response (% of control), % at 10 µM; AID 1894, 2009;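 active = binding response below 72% of control, or above a set upper limit, though filed actives all read lower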;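 also: 100% = DMSO only wells and 0% = binding blocked by excess unlabeled MEK5; lower values mean stronger disruption of MEK5 binding to MEKK3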
* = called active by the depositor; . = not tested or not shown; ! = not active in a repeat; [ ] = remark or other dose.

SMILES	MEKK2 mut-MEK5	Apaf-1 inh	MEKK2 WT-MEK5	UBC13 polyUb	UCH37 inh	MEKK3 PB1 HTS	MEKK2wt confirm	MEKK2mut-MEK5	MEKK3-MEK5 inh
CN(C)CCCSc1nc(-c2ccccc2)nc2c1CCC2	2.0	0.9	115.0	14.5	5.9	122.0	.	.	.
O=C(O)COc1ccccc1/C=N/NC(=O)CN1CCN(Cc2ccccc2Cl)CC1	-12.0	-6.5	88.0	-8.5	.	87.0	.	.	.
O=C(Nc1ccc(S(=O)(=O)N2CCCCC2)cc1)c1ccc(CN2CCOCC2)cc1	5.0	3.2	89.0	-5.4	2.2	74.0*[inhibitor]	104.0	2.0	107.0
CCOC(=O)/C=C1\Nc2ccccc2SC1=O	-18.0	17.9	2.0*[inhibitor]	-6.4	3.9	2.0*[inhibitor]	103.0	-4.0	100.0
CC(C)(C)NC(=O)c1ccc2c(c1)N(CC(=O)NC1CCCC1)C(=O)C(C)(C)O2	5.0	3.8	100.0	-0.3	3.4	100.0	.	.	.
Cc1cc(N/N=C/c2ccc(Cl)cc2)nc(NCc2ccccc2)n1	54.0*	23.5	186.0*	13.6	.	107.0	173.0	51.0	110.0
C#CCOCCOCCOCCNc1nc(N2CCN(C(=O)C([C@@H](C)O)n3cc([C@@H](N)CCCCN)nn3)CC2)nc(N2CCN(C(=O)[C@H](CC(N)=O)n3cc(C(N)[C@@H](C)CC)nn3)CC2)n1 (some centres undefined)	.	0.2	.	21.1	4.5	.	.	.	.
COc1ccc(-c2noc(COc3ccc4ccccc4c3Br)n2)cc1OC	-2.0	-135.7	99.0	-4.8	-0.5	99.0	.	.	.
OCC1(Cc2ccc(Cl)cc2)CCN(Cc2ccccc2F)CC1	7.0	3.8	111.0	6.9	2.4	105.0	.	.	.
CN(C)CCCNc1nc(-c2ccc(Cl)cc2)nc2ccccc12	16.0	9.4	141.0*	17.4	3.0	111.0	134.0	15.0	106.0
Fc1ccccc1NC(=S)N1CCN(Cc2ccc3c(c2)OCO3)CC1	5.0	-0.2	116.0	5.1	2.3	136.0*	96.0	-3.0	94.0
CCN1CCc2c(sc(NC(=O)c3cc4ccccc4cc3OC)c2C(N)=O)C1	26.0*	65.4*	149.0*	24.8	-82.3	104.0	131.0	30.0	88.0
CCCCC(c1nnnn1CCOC)N1CCN(C)CC1 (centres undefined)	0.0	6.0	99.0	-1.9	2.4	108.0	.	.	.
Cc1cc(C(F)(F)F)nn1CC(=O)N(C)c1ccccc1	-1.0	-7.7	99.0	5.1	0.0	101.0	.	.	.
CCN(CC)c1ccc(NC(=O)CN2CCN(CC(=O)Nc3ccccc3F)CC2)cc1	13.0	6.3	124.0	4.0	1.6	122.0*	104.0	2.0	97.0
COc1ccc(C(=O)N2CC=C(c3ccccc3)CC2)cc1S(=O)(=O)N1CCOCC1	3.0	8.8	103.0	-12.7	6.9	106.0	.	.	.
O=C(/C=C/c1cccc([N+](=O)[O-])c1)NCCSCc1ccc(Cl)cc1	0.0	20.6	109.0	6.5	0.0	144.0*	96.0	-4.0	105.0
